Legend:
[1] = target: T1, Adrenergic receptor alpha-1 (Rattus norvegicus, UniProt P15823+P23944+P43140); test: Intrinsic activity for displacement of [3H]- prazosin from Alpha-1 adrenergic receptor of rat cerebral cortex membrane in the absence of 1 nM GTP; format: tissue-based
T1 sequence (P15823 whole entry): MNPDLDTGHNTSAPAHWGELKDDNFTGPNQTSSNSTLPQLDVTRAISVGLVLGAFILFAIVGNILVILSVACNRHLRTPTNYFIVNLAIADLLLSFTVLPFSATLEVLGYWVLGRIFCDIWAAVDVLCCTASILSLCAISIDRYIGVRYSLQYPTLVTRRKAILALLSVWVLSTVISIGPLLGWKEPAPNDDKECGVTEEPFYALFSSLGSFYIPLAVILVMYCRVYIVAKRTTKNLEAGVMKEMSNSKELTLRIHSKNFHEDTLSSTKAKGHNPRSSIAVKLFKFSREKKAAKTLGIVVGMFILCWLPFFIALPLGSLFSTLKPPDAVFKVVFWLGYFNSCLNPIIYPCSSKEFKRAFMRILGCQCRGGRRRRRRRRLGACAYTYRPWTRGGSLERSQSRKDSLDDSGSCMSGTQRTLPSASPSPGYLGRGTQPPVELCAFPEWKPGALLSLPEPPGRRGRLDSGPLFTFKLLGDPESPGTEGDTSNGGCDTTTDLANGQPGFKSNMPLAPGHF
T1 sequence (P23944 whole entry): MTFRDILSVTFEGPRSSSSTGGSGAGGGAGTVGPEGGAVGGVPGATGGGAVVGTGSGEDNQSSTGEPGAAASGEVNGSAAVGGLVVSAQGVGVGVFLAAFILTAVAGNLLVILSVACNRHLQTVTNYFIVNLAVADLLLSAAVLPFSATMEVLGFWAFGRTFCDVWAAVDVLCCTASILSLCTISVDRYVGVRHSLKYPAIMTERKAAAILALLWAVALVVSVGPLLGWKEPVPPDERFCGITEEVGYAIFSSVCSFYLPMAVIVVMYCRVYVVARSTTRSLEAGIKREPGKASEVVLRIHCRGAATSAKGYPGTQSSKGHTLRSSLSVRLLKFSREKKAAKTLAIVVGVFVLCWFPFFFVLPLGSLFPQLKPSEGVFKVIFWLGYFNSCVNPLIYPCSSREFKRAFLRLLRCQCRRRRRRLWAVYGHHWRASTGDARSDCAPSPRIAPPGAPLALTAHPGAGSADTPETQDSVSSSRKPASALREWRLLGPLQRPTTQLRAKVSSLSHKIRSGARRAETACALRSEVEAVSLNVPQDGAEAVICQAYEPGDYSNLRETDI
T1 sequence (P43140 whole entry): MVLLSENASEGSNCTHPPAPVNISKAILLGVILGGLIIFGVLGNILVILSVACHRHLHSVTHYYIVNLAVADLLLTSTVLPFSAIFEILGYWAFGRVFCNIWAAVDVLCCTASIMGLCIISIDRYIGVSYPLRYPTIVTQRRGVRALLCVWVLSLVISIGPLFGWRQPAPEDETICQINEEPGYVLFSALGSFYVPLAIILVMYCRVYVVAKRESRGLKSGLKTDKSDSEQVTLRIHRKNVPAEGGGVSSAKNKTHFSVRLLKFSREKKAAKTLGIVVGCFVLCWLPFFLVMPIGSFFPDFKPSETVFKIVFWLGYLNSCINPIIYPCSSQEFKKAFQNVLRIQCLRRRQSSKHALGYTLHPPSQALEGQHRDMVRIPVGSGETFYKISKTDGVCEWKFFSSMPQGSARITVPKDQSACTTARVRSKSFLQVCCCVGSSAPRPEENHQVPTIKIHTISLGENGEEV

[2] = target: T1, Adrenergic receptor alpha-1; test: Binding affinity against Alpha-1 adrenergic receptor by displacing [3H]prazosin radioligand in rat cortex membrane.; format: cell membranes, Brain
[3] = target: T2, 5-hydroxytryptamine receptor 1A (Rattus norvegicus, UniProt P19327); test: Binding affinity against 5-hydroxytryptamine 1A receptor by displacing [3H]8-OH-DPAT radioligand in rat cortex membrane; format: cell membranes
T2 sequence (P19327 whole entry): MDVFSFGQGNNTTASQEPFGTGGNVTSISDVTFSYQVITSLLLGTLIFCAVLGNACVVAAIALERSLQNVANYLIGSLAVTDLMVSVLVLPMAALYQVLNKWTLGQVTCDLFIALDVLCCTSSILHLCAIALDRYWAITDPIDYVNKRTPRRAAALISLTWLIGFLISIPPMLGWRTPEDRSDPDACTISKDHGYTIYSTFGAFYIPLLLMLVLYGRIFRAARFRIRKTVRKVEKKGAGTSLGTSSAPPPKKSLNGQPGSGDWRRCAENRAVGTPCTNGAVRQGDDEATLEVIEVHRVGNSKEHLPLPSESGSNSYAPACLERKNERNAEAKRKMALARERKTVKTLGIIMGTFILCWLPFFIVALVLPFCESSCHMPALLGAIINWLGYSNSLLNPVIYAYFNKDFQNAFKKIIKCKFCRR
In short: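 Rat cortex membranes, pre-incubated 10 min at 37 °C to remove endogenous 5-HT, stored at –80 °C, then resuspended in 50 mM Tris-HCl pH 7.4 (0.2–0.3 mg protein). GF/C filtration, scintillation counting.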

[4] = target: T1, Adrenergic receptor alpha-1; test: Intrinsic activity for displacement of [3H]- prazosin from Alpha-1 adrenergic receptor of rat cerebral cortex membrane in the presence of 1 nM GTP; format: tissue-based
[5] = target: T3, Adrenergic receptor alpha-2 (Rattus norvegicus, UniProt P22086+P19328+P22909); test: Binding affinity against Alpha-2 adrenergic receptor by displacing [3H]rauwolscine radioligand in rat cortex membrane; format: cell membranes, Brain
T3 sequence (P22086 whole entry): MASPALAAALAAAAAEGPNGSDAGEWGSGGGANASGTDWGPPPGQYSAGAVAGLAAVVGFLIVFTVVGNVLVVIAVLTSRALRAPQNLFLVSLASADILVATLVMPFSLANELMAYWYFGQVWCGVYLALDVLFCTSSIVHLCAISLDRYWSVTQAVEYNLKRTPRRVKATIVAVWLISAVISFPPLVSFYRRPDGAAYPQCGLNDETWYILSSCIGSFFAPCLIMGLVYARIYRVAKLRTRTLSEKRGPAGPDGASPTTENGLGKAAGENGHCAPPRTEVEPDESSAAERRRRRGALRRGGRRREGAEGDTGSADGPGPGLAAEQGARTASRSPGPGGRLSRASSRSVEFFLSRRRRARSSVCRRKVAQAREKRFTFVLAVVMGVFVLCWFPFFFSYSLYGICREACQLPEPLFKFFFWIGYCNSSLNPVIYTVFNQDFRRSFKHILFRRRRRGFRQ
T3 sequence (P19328 whole entry): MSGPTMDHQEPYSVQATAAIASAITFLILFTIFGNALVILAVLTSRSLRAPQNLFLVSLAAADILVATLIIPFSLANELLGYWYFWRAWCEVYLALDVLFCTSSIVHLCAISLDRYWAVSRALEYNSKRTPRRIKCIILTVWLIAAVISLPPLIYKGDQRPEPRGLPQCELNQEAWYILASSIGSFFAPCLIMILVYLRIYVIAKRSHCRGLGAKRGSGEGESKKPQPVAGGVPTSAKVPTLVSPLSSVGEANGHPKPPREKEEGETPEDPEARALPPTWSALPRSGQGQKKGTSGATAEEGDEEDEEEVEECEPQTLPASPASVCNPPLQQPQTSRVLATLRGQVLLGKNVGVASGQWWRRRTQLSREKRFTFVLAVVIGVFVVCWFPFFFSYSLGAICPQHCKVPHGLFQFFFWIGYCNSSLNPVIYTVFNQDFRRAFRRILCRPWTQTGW
T3 sequence (P22909 whole entry): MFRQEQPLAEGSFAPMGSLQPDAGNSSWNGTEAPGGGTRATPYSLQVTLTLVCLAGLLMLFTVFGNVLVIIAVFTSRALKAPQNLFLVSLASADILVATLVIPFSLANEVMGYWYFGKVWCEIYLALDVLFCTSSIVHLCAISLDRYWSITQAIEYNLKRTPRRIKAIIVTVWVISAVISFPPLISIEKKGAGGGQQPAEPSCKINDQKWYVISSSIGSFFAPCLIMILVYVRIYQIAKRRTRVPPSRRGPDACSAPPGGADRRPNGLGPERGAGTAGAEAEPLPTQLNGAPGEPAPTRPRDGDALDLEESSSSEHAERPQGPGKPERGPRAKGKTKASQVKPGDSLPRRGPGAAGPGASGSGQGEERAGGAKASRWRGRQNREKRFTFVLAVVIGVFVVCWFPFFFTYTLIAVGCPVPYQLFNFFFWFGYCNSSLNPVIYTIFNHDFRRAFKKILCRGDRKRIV

[6] = target: T1, Adrenergic receptor alpha-1; test: Intrinsic activity against Alpha-1 adrenergic receptor expressed as displacement of [3H]prazosin from rat cerebral cortex membrane in the absence of 1 nM GTP; format: tissue-based
In short: (§1)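 [3H]prazosin competition on rat cerebral cortex membranes, run with and without GTP (1 nM in table footnote, 1 mM in text). The GTP shift is the ratio of the affinity constant with GTP to that without. Values are means ± SEM of three experiments.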

[7] = target: T1, Adrenergic receptor alpha-1; test: Intrinsic activity against Alpha-1 adrenergic receptor expressed as displacement of [3H]prazosin from rat cerebral cortex membrane in the presence of 1 nM GTP; format: tissue-based; in short: as §1

Structure (SMILES) | Ki [1] | Ki [2] | Ki [3] | Ki [4] | Ki [5] | Ki [6] | Ki [7]
O=c1ccc(-n2ccnc2)nn1CCCCCCCN1CCN(c2ccccc2Cl)CC1 | 4.9 nM | 4.6 nM | 123 nM | 8.33 nM | 24.5 nM | – | –
COc1ccccc1N1CCN(CCCCn2nc(-n3ccc4ccccc43)ccc2=O)CC1 | – | – | 253 nM | – | 20 nM | 1 nM | 1.6 nM
